This note sets out measurements from ChEMBL document CHEMBL1777677, “Synthesis of chromone carboxamide derivatives with antioxidative and calpain inhibitory properties” (Eur J Med Chem, 2011).

For experiment [1], the system named is Radical scavenging activity. Briefly: Antioxidant activity assessed as DPPH free radical scavenging activity after 30 mins. The class given is functional. A digest of the protocol: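 Test samples in ethanol mixed with 100 µM ethanolic DPPH, incubated 37 °C for 30 min; absorbance read at 515 nm. Percent inhibition taken against ethanol-treated controls; IC50 is the concentration scavenging 50% of DPPH radicals. Means ± SD of three independent experiments.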
Background: Loss of DPPH colour is used to gauge radical scavenging.

Another experiment relates to Liver. Briefly: Antioxidant activity in rat liver homogenates assessed as inhibition of iron-ascorbic acid mix-induced lipid peroxidation after 30 mins by TBARS assay. It is filed as functional, tissue-based. Particulars: 0.5 h. A digest of the protocol:
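Rat liver homogenate (11 mg protein/ml, Bradford vs BSA) incubated with 10 µM […], 0.4 mM ascorbic acid and graded compound concentrations in 50 mM Tris–HCl pH 7.5, 37 °C for 30 min. Stopped with TBA–TCA reagent containing HCl and BHT, heated 95 °C 30 min, centrifuged, supernatant A535 read. IC50 from three independent experiments, means ± SD.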

The nature of experiment [2]: Inhibition of human erythrocyte calpain using Suc-Leu-Tyr-AMC substrate after 30 mins by spectrofluorimetry. A digest of the protocol: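 Human erythrocyte calpain I, 34 nM stock added to start, with Suc-Leu-Tyr-AMC, NaCl and CaCl2 in 50 mM Tris–HCl pH 7.5, 1 mM DTT; DMSO ≤1% final. After 30 min at rt, AMC fluorescence read (ex 380/em 460 nm) against calpain-free blank. IC50 from percent inhibition across concentrations; means ± SD, three independent experiments.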

Each structure is given as a SMILES string. pIC50: −log10 of the molar value. Where only a bound is given, the exact number is not on record here.

Regarding `O=C1O[C@H]([C@@H](O)CO)C(O)=C1O` [ASCORBIC ACID], the results for the pIC50 (in experiment [1]; in the experiment on Liver) were 4.51 and < 4.00, respectively.
Consider `COc1cc2oc(C(=O)N[C@@H](Cc3ccccc3)C(=O)C(N)=O)c(C)c(=O)c2cc1OC`, for which, in experiment [2], the negative-log IC50 (pIC50) (as a rule, the negative decadic logarithm of the IC50, by convention in mol/L) is 7.05.
`COc1ccc(CCNC(=O)C(=O)[C@H](Cc2ccccc2)NC(=O)c2oc3cc(O)c(O)cc3c(=O)c2C)cc1`: the pIC50 in experiment [1] is 4.38; with Liver it was 4.28; in experiment [2], 5.89.
Regarding `COc1cc2oc(C(=O)N[C@@H](Cc3ccccc3)C(=O)C(=O)NCc3ccccc3)c(C)c(=O)c2cc1O`, in experiment [2], the pIC50 was 6.96.
In the case of `Cc1c(C(=O)N[C@@H](Cc2ccccc2)C(=O)C(=O)NCc2ccccc2)oc2cc(O)c(O)cc2c1=O`, the pIC50 was 4.58 in experiment [1], 4.31 in the experiment with Liver and 6.55 in experiment [2].
With `COc1ccc2c(=O)c(C)c(C(=O)N[C@@H](Cc3ccccc3)C(=O)C(=O)NCc3ccccc3)oc2c1`, in experiment [2], the pIC50 was 6.37.
The same measure, in the same setting: with `COc1ccc(CCNC(=O)C(=O)[C@H](Cc2ccccc2)NC(=O)c2oc3cc(OC)ccc3c(=O)c2C)cc1` the figure was 6.64; with `COc1ccc(CCNC(=O)C(=O)[C@H](Cc2ccccc2)NC(=O)c2oc3cc(OC)c(O)cc3c(=O)c2C)cc1`, 7.00; with `COc1ccc2c(=O)c(C)c(C(=O)N[C@@H](Cc3ccccc3)C(=O)C(N)=O)oc2c1`, 6.92.
As to `Cc1c(C(=O)N[C@@H](Cc2ccccc2)C(=O)C(N)=O)oc2ccccc2c1=O`, the results for the pIC50 (in experiment [1]; with Liver; in experiment [2]) were < 4.00, < 4.00 and 7.15, respectively.
`COc1ccc(CCNC(=O)C(=O)[C@H](Cc2ccccc2)NC(=O)c2oc3cc(OC)c(OC)cc3c(=O)c2C)cc1` showed a pIC50 in experiment [2] of 6.57.
The same measure, in the same setting: with `Cc1c(C(=O)N[C@@H](Cc2ccccc2)C(=O)C(=O)NCc2ccccc2)oc2cc(O)ccc2c1=O` the figure was 6.89; with `COc1cc2oc(C(=O)N[C@@H](Cc3ccccc3)C(=O)C(=O)NCc3ccccc3)c(C)c(=O)c2cc1OC`, 6.72.
On the same count and under the same terms, as for `COc1ccc(CCNC(=O)C(=O)[C@H](Cc2ccccc2)NC(=O)c2oc3cc(O)ccc3c(=O)c2C)cc1`, the figure is 7.05.
